According to ChEMBL document CHEMBL4196108, “5-Aroylindoles Act as Selective Histone Deacetylase 6 Inhibitors Ameliorating Alzheimer's Disease Phenotypes” (J Med Chem, 2018):
Active and inactive are the calls of the source. No cut-off for these calls is given here.

Key:
[1] = biological target: T1, Protein deacetylase HDAC6 (Mus musculus) (UniProt Q9Z2V5); assay: Inhibition of HDAC6 in mouse Neuro-2a cells transfected with pCAX FLAG APP and pRK5-EGFP-Tau P301L plasmids assessed as inhibition of Tau P301L mutant phosphorylation at Ser404 residue at 1 uM after 24 hrs by Western blot analysis; format: cell-based
T1 sequence (whole entry): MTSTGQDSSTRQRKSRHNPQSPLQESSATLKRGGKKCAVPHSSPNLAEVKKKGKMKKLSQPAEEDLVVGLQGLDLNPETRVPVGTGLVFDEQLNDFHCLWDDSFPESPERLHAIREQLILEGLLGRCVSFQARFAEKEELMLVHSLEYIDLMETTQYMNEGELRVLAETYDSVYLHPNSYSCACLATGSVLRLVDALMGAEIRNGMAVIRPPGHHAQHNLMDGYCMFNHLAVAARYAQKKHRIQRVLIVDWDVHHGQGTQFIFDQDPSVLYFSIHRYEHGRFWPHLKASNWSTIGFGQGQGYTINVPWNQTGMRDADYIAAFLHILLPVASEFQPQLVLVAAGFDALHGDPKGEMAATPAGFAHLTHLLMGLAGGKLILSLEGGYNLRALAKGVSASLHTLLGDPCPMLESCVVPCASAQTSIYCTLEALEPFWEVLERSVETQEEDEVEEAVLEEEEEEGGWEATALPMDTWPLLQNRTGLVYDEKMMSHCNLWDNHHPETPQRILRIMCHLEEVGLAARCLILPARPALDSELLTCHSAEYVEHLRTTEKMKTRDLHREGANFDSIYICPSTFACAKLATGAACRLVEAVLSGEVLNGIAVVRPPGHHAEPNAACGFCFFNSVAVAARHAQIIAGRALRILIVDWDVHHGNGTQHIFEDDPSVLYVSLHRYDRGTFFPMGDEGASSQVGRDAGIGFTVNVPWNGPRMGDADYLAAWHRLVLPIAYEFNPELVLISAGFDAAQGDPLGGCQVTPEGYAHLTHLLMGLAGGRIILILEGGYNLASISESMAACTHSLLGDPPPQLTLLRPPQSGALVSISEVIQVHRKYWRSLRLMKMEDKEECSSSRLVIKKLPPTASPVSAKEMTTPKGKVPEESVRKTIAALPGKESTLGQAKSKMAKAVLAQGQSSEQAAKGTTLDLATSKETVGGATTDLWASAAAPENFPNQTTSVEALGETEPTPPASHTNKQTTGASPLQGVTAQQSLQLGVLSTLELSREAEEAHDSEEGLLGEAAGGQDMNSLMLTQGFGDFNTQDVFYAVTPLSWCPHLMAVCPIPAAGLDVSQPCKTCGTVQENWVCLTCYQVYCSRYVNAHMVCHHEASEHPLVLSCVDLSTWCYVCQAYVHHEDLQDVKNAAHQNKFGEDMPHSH
Procedure, shortened: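 SH-SY5Y or Neuro-2a cells cotransfected 24 h with pCAX APP695 and pRK5-EGFP-Tau P301L, then treated 24 h at 1 µM. 20 µg lysate protein immunoblotted for APP and phospho-tau Ser396/Ser404. Mean ± STD of three independent experiments; Student's t-test.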

[2] = biological target: T1, Protein deacetylase HDAC6 (Mus musculus); assay: Inhibition of HDAC6 in mouse Neuro-2a cells transfected with pCAX FLAG APP and pRK5-EGFP-Tau P301L plasmids assessed as increase in HSP70 protein expression 1 uM after 24 hrs by Western blot analysis; format: cell-based
Procedure, shortened: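 SH-SY5Y and Neuro-2a cells cotransfected 24 h with APP695/Tau P301L plasmids, treated 24 h at 1 µM (ACY-1215 reference). 30 µg lysate immunoprecipitated overnight at 4 °C with anti-HDAC6 or anti-acetyl-lysine antibodies plus protein A/G beads, run on 8% SDS-PAGE, probed for Hsp90; Hsp70 by immunoblot. Three independent experiments.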

Mus musculus [3] = assay: In vivo inhibition of HDAC6 in 3xTg-AD transgenic mouse brain hippocampal CA1 region assessed as downregulation of […] expression of beta-amyloid at 50 mg/kg, po administered daily for 3 months by immunohistochemical analysis; format: functional, organism-based
[4] = Toxicity in Balb/c mouse assessed as survival rate at 100 mg/kg, ip qd administered for 6 days followed by 1 week recovery (reference value: 100%); format: organism-based; details: in vivo
Mus musculus [5] = assay: In vivo inhibition of HDAC6 in 3xTg-AD transgenic mouse brain hippocampal CA1 region assessed as downregulation of scopolamine-mediated increase in Tau phosphorylation at Ser404 residue at 50 mg/kg, po administered daily for 3 months by Western blot analysis; format: functional, organism-based
Procedure, shortened: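 Female 3xTg-AD mice, fed standard diet to 6 months of age, then dosed orally at 50 or 100 mg/kg once daily for three months. Brains removed; hippocampal tissue lysates immunoblotted for acetyl-α-tubulin and phospho-tau Ser396 and Ser404. Mean ± STD; one-way ANOVA.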

Structure (SMILES): COc1ccc(C(=O)c2ccc3c(ccn3Cc3ccc(C(=O)NO)cc3)c2)cc1
- inhibition [1]: Active
- inhibition [2]: Active
- inhibition (Mus musculus [3]): Active
- survival [4]: 100%
- inhibition (Mus musculus [5]): Active
